# According to ChEMBL document CHEMBL1212899, “Strategies for recognition of stem-loop RNA structures by synthetic ligands: application to the HIV-1 frameshift stimulatory sequence” (J Med Chem, 2010):
# Key:
# Nucleic Acid [1] = test: Binding affinity to HIV1 frameshift-stimulating RNA by fluorescence titration; format: nucleic-acid assay, Human immunodeficiency virus 1
# Summary of the method: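 5′-Cy3-labelled HIV-1 FSS RNA (400 or 500 nM) in 1X PBS pH 7.2 was heated to 65 °C for 4 min, then MgCl2 was added. Compound was titrated in over 100 nM–10 μM, with at least 10 min equilibration per step. Cy3 emission at 564.1 nm was dilution-corrected, and ΔFU was fit to a 1:1 model with ligand depletion to give KD. At least 2 titrations were run.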
# Nucleic Acid [2] = test: Binding affinity to HIV1 frameshift-stimulating RNA by fluorescence titration in presence of yeast tRNA; format: nucleic-acid assay, Human immunodeficiency virus 1
# Summary of the method: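 Cy3-labelled HIV-1 FSS RNA was premixed with yeast total tRNA competitor (8 or 16 μM) in 1X PBS pH 7.2 with MgCl2, then titrated with compound. Fluorescence was read at 564.1 nm after at least 10 min equilibration per addition. Dilution-corrected ΔFU was fit to a 1-site ligand-depletion model for KD.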
# [3] = Dissociation constant Kd of the compound; format: physicochemical
# [4] = Cytotoxicity against human fibroblast up to 10 uM; format: cell-based; settings: in the assay text read “up to 1 mM” for “up to 10 uM”
# Summary of the method: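 Human fibroblasts were grown in DMEM with 5% FBS at 37 °C and 5% CO2, seeded at 3.2 × 10^4 cells/well, and grown 48 h to about 80% confluence. Cells were exposed to compound in DMEM for 24 h, with mitomycin C as control. MTT was added for 4 h, formazan was dissolved in isopropanol, and absorbance was read at 600 nm.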
Compound,Kd (Nucleic Acid [1]; read-out: Kd) [nM],Kd [3] [µM],Kd (Nucleic Acid [2]; read-out: Kd) [nM],also measured
C=CC[C@H](NC(=O)c1cc2ccccc2nc1CC)C(=O)N1CCC[C@H]1C(=O)N[C@@H](Cc1ccccc1)C(=O)NCCCN,470,–,–,Kd (Nucleic Acid [2]): Not Active
NCCCNC(=O)[C@H](Cc1ccccc1)NC(=O)[C@@H]1CCCN1C(=O)[C@@H](N)CSSC[C@H](N)C(=O)N1CCC[C@H]1C(=O)N[C@@H](Cc1ccccc1)C(=O)NCCCN,–,–,–,Kd (Nucleic Acid [1]): Not Active
NC[C@@H]1O[C@H](O[C@H]2[C@@H](O)[C@H](O[C@@H]3[C@@H](O)[C@H](N)C[C@H](N)[C@H]3O[C@H]3O[C@H](CN)[C@@H](O)[C@H](O)[C@H]3N)O[C@@H]2CO)[C@H](N)[C@@H](O)[C@@H]1O [FRAMYCETIN],–,2.6,–,–
CCc1nc2ccccc2cc1C(=O)O,290,–,–,Kd (Nucleic Acid [2]): Not Active
NCCCNC(=O)[C@H](Cc1ccccc1)NC(=O)[C@@H]1CCCN1C(=O)[C@H](CSSC[C@H](NC(=O)c1cnc2ccccc2c1)C(=O)N1CCC[C@H]1C(=O)N[C@@H](Cc1ccccc1)C(=O)NCCCN)NC(=O)c1cnc2ccccc2c1,650,–,–,–
CCc1nc2ccccc2cc1C(=O)N[C@@H](CCCC[C@H](NC(=O)c1cc2ccccc2nc1CC)C(=O)N1CCC[C@H]1C(=O)N[C@@H](Cc1ccccc1)C(=O)NCCCN)C(=O)N1CCC[C@H]1C(=O)N[C@@H](Cc1ccccc1)C(=O)NCCCN,1270,12.3,1410,–
CCc1nc2cc3c(cc2cc1C(=O)N[C@@H](CSSC[C@H](NC(=O)c1cc2cc4c(cc2nc1CC)OCO4)C(=O)N1CCC[C@H]1C(=O)N[C@@H](Cc1ccccc1)C(=O)NCCCN)C(=O)N1CCC[C@H]1C(=O)N[C@@H](Cc1ccccc1)C(=O)NCCCN)OCO3,1420,–,–,–

# More lines, main results first:
Kd (Nucleic Acid [1]; read-out: Kd) [nM],Kd [3] [µM],Kd (Nucleic Acid [2]; read-out: Kd) [nM],Compound,also measured
180,4.66,260,CCc1nc2ccccc2cc1C(=O)N[C@@H](C/C=C\C[C@H](NC(=O)c1cc2ccccc2nc1CC)C(=O)N1CCC[C@H]1C(=O)N[C@@H](Cc1ccccc1)C(=O)NCCCN)C(=O)N1CCC[C@H]1C(=O)N[C@@H](Cc1ccccc1)C(=O)NCCCN,Activity [4]: Non-toxic
430,–,–,Cc1nc2ccccc2cc1C(=O)N[C@@H](CSSC[C@H](NC(=O)c1cc2ccccc2nc1C)C(=O)N1CCC[C@H]1C(=O)N[C@@H](Cc1ccccc1)C(=O)NCCCN)C(=O)N1CCC[C@H]1C(=O)N[C@@H](Cc1ccccc1)C(=O)NCCCN,–
230,–,–,NCCCNC(=O)[C@H](Cc1ccccc1)NC(=O)[C@@H]1CCCN1C(=O)[C@H](CSSC[C@H](NC(=O)c1ccc2c(c1)C(=O)c1ccccc1C2=O)C(=O)N1CCC[C@H]1C(=O)N[C@@H](Cc1ccccc1)C(=O)NCCCN)NC(=O)c1ccc2c(c1)C(=O)c1ccccc1C2=O,–
350,7.88,200,CCc1nc2ccccc2cc1C(=O)N[C@@H](CSSC[C@H](NC(=O)c1cc2ccccc2nc1CC)C(=O)N1CCC[C@H]1C(=O)N[C@@H](Cc1ccccc1)C(=O)NCCCN)C(=O)N1CCC[C@H]1C(=O)N[C@@H](Cc1ccccc1)C(=O)NCCCN,–
330,11.2,390,CCc1nc2ccccc2cc1C(=O)N[C@@H](C/C=C/C[C@H](NC(=O)c1cc2ccccc2nc1CC)C(=O)N1CCC[C@H]1C(=O)N[C@@H](Cc1ccccc1)C(=O)NCCCN)C(=O)N1CCC[C@H]1C(=O)N[C@@H](Cc1ccccc1)C(=O)NCCCN,–
